Test results reported in ChEMBL document CHEMBL4257540, “Structure-based virtual screening and ADME/T-based prediction analysis for the discovery of novel antifungal CYP51 inhibitors” (Medchemcomm, 2018).
In brackets after ≈: the same amount, converted by molar mass.

Tests used:
[1] = target: T1, Lanosterol 14-alpha demethylase (Candida albicans (strain SC5314 / ATCC MYA-2876) (Yeast), UniProt P10613); test: Inhibition of CYP51 in Candida albicans SC5314 assessed as ergosterol content at 8 ug/ml after 16 hrs by GC/MS analysis (reference value: 90.3%); set-up: scale not given: the % may be the effect or the level left; details: candida albicans sc5314, 16 h
T1 sequence (P10613 whole entry): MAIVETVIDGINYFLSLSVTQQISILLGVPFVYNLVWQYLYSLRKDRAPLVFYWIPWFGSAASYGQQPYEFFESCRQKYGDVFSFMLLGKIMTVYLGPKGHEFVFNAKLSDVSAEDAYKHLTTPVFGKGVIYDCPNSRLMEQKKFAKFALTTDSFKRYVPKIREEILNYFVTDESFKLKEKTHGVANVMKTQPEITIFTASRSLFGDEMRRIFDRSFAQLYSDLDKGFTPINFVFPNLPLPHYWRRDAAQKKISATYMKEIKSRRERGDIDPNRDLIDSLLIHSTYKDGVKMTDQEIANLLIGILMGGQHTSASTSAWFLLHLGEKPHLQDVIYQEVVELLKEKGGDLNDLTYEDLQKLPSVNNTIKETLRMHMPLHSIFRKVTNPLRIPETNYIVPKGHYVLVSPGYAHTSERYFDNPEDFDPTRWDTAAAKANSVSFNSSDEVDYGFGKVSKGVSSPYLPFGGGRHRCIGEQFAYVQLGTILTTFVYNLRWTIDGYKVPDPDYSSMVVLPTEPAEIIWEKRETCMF

[2] = target: T1, Lanosterol 14-alpha demethylase; test: Inhibition of CYP51 in Candida albicans SC5314 assessed as obtusifoliol content at 8 ug/ml after 16 hrs by GC/MS analysis relative to control; set-up: scale not given: the % may be the effect or the level left; details: candida albicans sc5314, 16 h
Pichia kudriavzevii = test: Antifungal activity against Candida krusei ATCC 6258 by broth microdilution method; format: functional
Procedure, shortened: (§1)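 MIC per NCCLS broth microdilution. Fungi incubated at 35 °C and growth checked daily. Fluconazole served as positive control.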

Nakaseomyces glabratus = test: Antifungal activity against Candida glabrata ATCC 0001 by broth microdilution method; format: functional; procedure, shortened: as §1
Candida tropicalis = test: Antifungal activity against Candida tropicalis ATCC 1369 by broth microdilution method; format: functional; procedure, shortened: as §1
Aspergillus fumigatus = test: Antifungal activity against Aspergillus fumigatus KM8001 by broth microdilution method; format: functional; procedure, shortened: as §1
[3] = target: T1, Lanosterol 14-alpha demethylase; test: Inhibition of CYP51 in Candida albicans SC5314 assessed as lanosterol content at 8 ug/ml after 16 hrs by GC/MS analysis (reference value: 3.9%); set-up: scale not given: the % may be the effect or the level left; details: candida albicans sc5314, 16 h
[4] = target: T1, Lanosterol 14-alpha demethylase; test: Inhibition of CYP51 in Candida albicans SC5314 assessed as unidentified sterol content at 8 ug/ml after 16 hrs by GC/MS analysis (reference value: 5.8%); set-up: scale not given: the % may be the effect or the level left; details: candida albicans sc5314, 16 h
Candida albicans [5] = test: Antifungal activity against fluconazole-resistant Candida albicans 103 by broth microdilution method; format: functional
Procedure, shortened: (§2)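 Broth microdilution MIC per NCCLS guidelines; strains from a Chinese medical fungus preservation centre and Shenyang Pharmaceutical University. Cultures kept at 35 °C with daily growth observation.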

[6] = target: T1, Lanosterol 14-alpha demethylase; test: Inhibition of CYP51 in Candida albicans SC5314 assessed as eburicol content at 8 ug/ml after 16 hrs by GC/MS analysis relative to control; set-up: scale not given: the % may be the effect or the level left; details: candida albicans sc5314, 16 h
Candida albicans [7] = test: Antifungal activity against fluconazole-resistant Candida albicans 100 by broth microdilution method; format: functional; procedure, shortened: as §2
Candida albicans [8] = test: Antifungal activity against Candida albicans ATCC 10231 by broth microdilution method; format: functional; procedure, shortened: as §2

Row | SMILES | Activity [1] [%] | Activity [2] [%] | MIC (Pichia kudriavzevii) [µg/mL] | MIC (Nakaseomyces glabratus) [µg/mL] | MIC (Candida tropicalis) [µg/mL] | MIC (Aspergillus fumigatus) [µg/mL] | Activity [3] [%] | Activity [4] [%] | MIC (Candida albicans [5]) [µg/mL] | Activity [6] [%] | MIC (Candida albicans [7]) [µg/mL] | MIC (Candida albicans [8]) [µg/mL]
1 | COc1cccc(NC(=S)N(CCN(C)C)[C@@H](C)c2ccncc2)c1 | 5.8 | 7.1 | 4 (≈ 11.2 µM) | 2 (≈ 5.58 µM) | 4 (≈ 11.2 µM) | 8 (≈ 22.3 µM) | 22.4 | 5.7 | 4 (≈ 11.2 µM) | 59 | 8 (≈ 22.3 µM) | 4 (≈ 11.2 µM)
2 | O=C(NCCc1ccncc1)c1cnc2c(F)cccc2c1O | 9.1 | 8.2 | 8 (≈ 25.7 µM) | 4 (≈ 12.8 µM) | 16 (≈ 51.4 µM) | 16 (≈ 51.4 µM) | 23.1 | 4.9 | 16 (≈ 51.4 µM) | 54.7 | 8 (≈ 25.7 µM) | 8 (≈ 25.7 µM)
3 | Nc1c(/C=N/NC(=O)c2ccncc2)ccc2c1C(=O)c1ccccc1C2=O | 4.6 | 7.4 | 4 (≈ 10.8 µM) | 8 (≈ 21.6 µM) | 2 (≈ 5.4 µM) | 16 (≈ 43.2 µM) | 20.3 | 4.3 | 16 (≈ 43.2 µM) | 63.4 | 8 (≈ 21.6 µM) | 8 (≈ 21.6 µM)
4 | OC(Cn1cncn1)(Cn1cncn1)c1ccc(F)cc1F [FLUCONAZOLE] | 2.5 | 6.3 | 2 (≈ 6.53 µM) | 2 (≈ 6.53 µM) | 2 (≈ 6.53 µM) | 32 (≈ 104 µM) | 19.9 | 4.1 | > 64 | 67.2 | > 64 | 4 (≈ 13.1 µM)
